Laboratory results: ChEMBL document CHEMBL4266038, “Total Synthesis of Xanthoangelol B and Its Various Fragments: Toward Inhibition of Virulence Factor Production of Staphylococcus aureus” (J Med Chem, 2018)
The source made the active and inactive calls. The rule behind the calls is not given here.

What was measured:
[1] = system: Staphylococcus aureus; test: Growth inhibition of Staphylococcus aureus USA300 at 16 uM after 20 hrs; format: organism-based
How it was run: (§1)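 USA300 was grown in TSB at 37 °C with shaking at 250 rpm. Growth was followed in the presence of compound for 8 h and for 20 h, in triplicate.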

[2] = system: Staphylococcus aureus; test: Growth inhibition of Staphylococcus aureus USA300 at 64 uM after 20 hrs; format: organism-based; how it was run: as §1
[3] = system: Staphylococcus aureus subsp. aureus USA300; test: Inhibition of Staphylococcus aureus USA300 SaeRS assessed as reduction in alpha-hemolysin gene expression at 8 uM after 6 hrs by qRT-PCR analysis
[4] = system: Staphylococcus aureus subsp. aureus USA300; test: Inhibition of Staphylococcus aureus USA300 SaeRS assessed as reduction in aureolysin gene expression at 8 uM after 6 hrs by qRT-PCR analysis
[5] = system: Staphylococcus aureus subsp. aureus USA300; test: Inhibition of Staphylococcus aureus USA300 SaeRS assessed as reduction in gamma-hemolysin gene expression at 8 uM after 6 hrs by qRT-PCR analysis
[6] = system: Staphylococcus aureus subsp. aureus USA300; test: Inhibition of Staphylococcus aureus USA300 SaeRS assessed as reduction in staphylokinase gene expression at 8 uM after 6 hrs by qRT-PCR analysis
How it was run: (§2)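 S. aureus cultures were treated with compound for 6 h. Total RNA was stabilised and purified with enzymatic disruption, then reverse-transcribed with random hexamers. qRT-PCR used an intercalating dye, with transcripts normalised to 16S rRNA, in triplicate.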

[7] = system: Staphylococcus aureus; test: Reduction in Staphylococcus aureus USA300 sarA gene expression at 8 uM after 6 hrs by qRT-PCR analysis; format: functional; how it was run: as §2
[8] = system: HeLa; test: Cytotoxicity against human HeLa cells assessed as reduction in cell viability at 8 uM after 72 hrs by fluorescein diacetate/propidium iodide double staining based confocal microscopy
[9] = system: HeLa; test: Cytotoxicity against human HeLa cells assessed as reduction in cell viability at >IC50 concentration after 72 hrs by fluorescein diacetate/propidium iodide double staining based confocal microscopy
[10] = system: Staphylococcus aureus; test: Antivirulence activity in Staphylococcus aureus USA300-infected Galleria mellonella larvae model injected at every 12 h interval for 72 hrs; format: functional, organism-based
How it was run: (§3)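 G. mellonella larvae, 10 per group, were each injected with 20 µl of USA300 inoculum (5x10^6 cfu) into the lower left proleg and held at 37 °C in the dark without food. Treatment was given after infection and repeated every 12 h over 72 h, at doses up to 4.085 or 4.262 mg/kg body weight. Survival was scored daily along with activity, silk production and melanization.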

[11] = system: Staphylococcus aureus; test: Antivirulence activity in Staphylococcus aureus USA300-infected Galleria mellonella larvae model assessed as larvae survival at 4.1 mg/kg injected at 2 hrs post infection at every 12 hr interval for 72 hrs (reference value: 20%); format: functional; how it was run: as §3
[12] = system: Staphylococcus aureus; test: Antibacterial activity against Staphylococcus aureus USA300 assessed as log reduction in bacterial burden after 72 hrs; format: functional, organism-based
How it was run: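 Galleria mellonella larvae (10 per group) injected in the lower left proleg with 5x10^6 cfu USA300 in 20 µl, held at 37 °C in the dark; treatment began 2 h post infection and was re-injected every 12 h for 72 h. Haemolymph was plated on blood agar to count S. aureus burden at 72 h.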

[13] = target: T1, Histidine protein kinase SaeS (Staphylococcus aureus (strain NCTC 8325)) (UniProt Q2G2U1); test: Inhibition of phosphotransfer reaction from recombinant Staphylococcus aureus phosphorylated His6-tagged SaeS kinase domain to Staphylococcus aureus SaeR expressed in Escherichia coli BL21(DE3) at 0.2 mM after 60 mins by coomassie-brilliant blue staining based SDS PAGE/autoradiographic analysis
T1 sequence (whole entry): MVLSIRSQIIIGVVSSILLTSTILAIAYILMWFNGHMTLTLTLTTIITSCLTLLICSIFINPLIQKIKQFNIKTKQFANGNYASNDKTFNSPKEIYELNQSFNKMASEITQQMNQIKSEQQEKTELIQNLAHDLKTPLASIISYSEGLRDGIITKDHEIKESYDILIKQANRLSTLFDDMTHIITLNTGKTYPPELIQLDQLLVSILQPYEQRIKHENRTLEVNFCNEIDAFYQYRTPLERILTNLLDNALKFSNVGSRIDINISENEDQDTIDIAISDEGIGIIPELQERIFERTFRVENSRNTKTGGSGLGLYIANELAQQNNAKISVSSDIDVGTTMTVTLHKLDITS

[14] = system: Staphylococcus aureus subsp. aureus USA300; test: Inhibition of Staphylococcus aureus USA300 GFP-fused SaeRS at 20 uM after 8 hrs by fluorescence-based assay
How it was run: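 Reporter strain S. aureus carrying a P_hlam-gfp fusion (kept on chloramphenicol 5 µg/ml) was grown in TSB to OD600 = 1 and diluted to 5x10^5 cells/ml with compound; DMSO served as blank. Cultures were shaken at 37 °C for 8 h, then GFP (ex 485/em 515 nm) and OD600 were read.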

[15] = system: Staphylococcus aureus; test: Growth inhibition of Staphylococcus aureus USA300 up to 64 uM after 8 to 20 hrs; format: organism-based; how it was run: as §1
[16] = system: Staphylococcus aureus subsp. aureus USA300; test: Inhibition of Staphylococcus aureus USA300 SaeRS assessed as reduction in alpha-hemolysin gene expression at 10 uM after 6 hrs by qRT-PCR analysis
[17] = system: Staphylococcus aureus subsp. aureus USA300; test: Inhibition of Staphylococcus aureus USA300 SaeRS assessed as reduction in aureolysin gene expression at 10 uM after 6 hrs by qRT-PCR analysis
[18] = system: Staphylococcus aureus subsp. aureus USA300; test: Inhibition of Staphylococcus aureus USA300 SaeRS assessed as reduction in gamma-hemolysin gene expression at 10 uM after 6 hrs by qRT-PCR analysis
[19] = system: Staphylococcus aureus subsp. aureus USA300; test: Inhibition of Staphylococcus aureus USA300 SaeRS assessed as reduction in staphylokinase gene expression at 10 uM after 6 hrs by qRT-PCR analysis; how it was run: as §2
[20] = system: Staphylococcus aureus; test: Reduction in Staphylococcus aureus USA300 sarA gene expression at 10 uM after 6 hrs by qRT-PCR analysis; format: functional; how it was run: as §2
[21] = system: Staphylococcus aureus; test: Antivirulence activity in Staphylococcus aureus USA300-infected Galleria mellonella larvae model assessed as larvae survival at 4.3 mg/kg injected at 2 hrs post infection at every 12 hr interval for 72 hrs (reference value: 20%); format: functional; how it was run: as §3
[22] = target: T1, Histidine protein kinase SaeS (Staphylococcus aureus (strain NCTC 8325)); test: Binding affinity to Staphylococcus aureus MBP-fused SaeS by STD-NMR spectrophotometry
How it was run: (§4)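 Saturation transfer difference 1D NMR with ligand fixed at 1.0 mM, prepared from a stock in deuterated DMSO. Protein was either 30 µM minimal SaeS kinase domain fused to maltose binding protein (MBP-SaeS) or 0.1 mM minimal kinase domain, dialysed into NMR buffer beforehand.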

[23] = target: T1, Histidine protein kinase SaeS (Staphylococcus aureus (strain NCTC 8325)); test: Inhibition of phosphotransfer reaction from recombinant Staphylococcus aureus phosphorylated His6-tagged SaeS kinase domain to Staphylococcus aureus SaeR expressed in Escherichia coli BL21(DE3) at 0.2 to 1 mM after 60 mins by coomassie-brilliant blue staining based SDS PAGE/autoradiographic analysis
[24] = target: T1, Histidine protein kinase SaeS (Staphylococcus aureus (strain NCTC 8325)); test: Binding affinity to Staphylococcus aureus SaeS assessed as T2-rerelaxation time of compound peak at 1 mM by 1D CPMG method
How it was run: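 Transverse-relaxation-filtered 1D NMR using a CPMG pulse train. Ligand fixed at 1.0 mM, from a stock in deuterated DMSO; minimal SaeS kinase domain at 0.1 mM, dialysed into NMR buffer.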

[25] = target: T1, Histidine protein kinase SaeS (Staphylococcus aureus (strain NCTC 8325)); test: Binding affinity to Staphylococcus aureus SaeS kinase domain at 1 mM by 1D-NMR analysis; how it was run: as §4

C=C(C)C(O)CC/C(C)=C/Cc1c(O)ccc(C(=O)/C=C/c2ccc(O)cc2)c1O (centres undefined) [XANTHOANGELOL B]
growth inhibition (GI) [1]: Toxic | growth inhibition (GI) [2]: Toxic | inhibition [3]: Active | inhibition [4]: Active | inhibition [5]: Active | inhibition [6]: Active | Activity [7]: inactive | Activity [8]: Non-Toxic | Activity [9]: Non-Toxic | Activity [10]: Dose-dependent effect | survival at 4.1 mg/kg [11]: 100% | Activity [12]: Dose-dependent effect | inhibition [13]: inactive

O=C(/C=C/c1ccc(O)cc1)c1ccc(O)cc1O
inhibition [14]: inactive

C=C(C)CCC=C(C)C
inhibition [14]: inactive

C=CCc1c(O)ccc(C(=O)/C=C/c2ccc(O)cc2)c1O
inhibition [14]: inactive

COc1ccc(C(=O)/C=C/c2ccc(O)cc2)c(O)c1C/C=C(\C)CCC=C(C)C
inhibition [14]: inactive

C=C(C)C(O)CC/C(C)=C/Cc1c(O)ccc(C(=O)CC(O)c2ccc(O)cc2)c1O (centres undefined)
growth inhibition (GI) [15]: Non-Toxic | inhibition [16]: Active | inhibition [17]: Active | inhibition [18]: Active | inhibition [19]: Active | Activity [20]: inactive | Activity [8]: Non-Toxic | Activity [9]: Non-Toxic | Activity [10]: Dose-dependent effect | survival at 4.3 mg/kg [21]: 100% | Activity [12]: Dose-dependent effect | Activity [22]: Active | inhibition [23]: inactive | Activity [24]: Active | Activity [25]: Active

CC(C)=CCC/C(C)=C/Cc1c(O)ccc(C(=O)/C=C/c2ccc(O)cc2)c1O
inhibition [14]: inactive

C=CCc1c(O)ccc(C(C)=O)c1O
inhibition [14]: inactive
